Data on two compounds can be found in ChEMBL document CHEMBL1255234, “daptomycin activity against Staphylococcus aureus following vancomycin exposure in an in vitro pharmacodynamic model with simulated endocardial vegetations” (Antimicrob Agents Chemother, 2008).

Structures are written as SMILES. ≈ marks a conversion by molar mass, not a printed value.

Data set [1] deals with Staphylococcus aureus. Put plainly: Antimicrobial activity against methicillin-susceptible Staphylococcus aureus 616 at 6 mg/kg administered daily for 4 days in in vitro pharmacokinetic-pharmacodynamic model with simulated endocardial vegetations. It counts as functional. The method in brief:
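SEVs (clot of cryoprecipitate, platelets and organism) were suspended in a 250-ml, 37°C model with bolus dosing and pump clearance simulating half-lives. Daptomycin was given every 24 h (Cmax 98.6, Cmin 6.2 mg/liter) after 4 days of vancomycin 1 g q12h or no treatment. SEVs were sampled to 192 h, homogenized and plated (35°C, 24 h) for CFU/g; T99.9 was derived. Runs were done in duplicate.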

Data set [2] concerns Staphylococcus aureus. Description: AUC(0-24 hrs)/MIC(broth) in methicillin-susceptible Staphylococcus aureus 616 at 1 g administered every 12 hrs for 4 days in in vitro pharmacokinetic-pharmacodynamic model with simulated endocardial vegetations. Format: functional. The method in brief: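 S. aureus simulated endocardial vegetations (fibrin/platelet clots, ~10^9 CFU/g) suspended in a 250-ml one-compartment model at 37°C, medium pumped to mimic half-life; vancomycin bolus every 12 h (target Cmax 30, Cmin 10 mg/liter) for 4 days. Duplicate runs. Drug levels by fluorescence polarization immunoassay; AUC0-24 by trapezoidal method, divided by broth microdilution MIC (CLSI).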

Data set [3] has as its system Staphylococcus aureus. Put plainly: Antimicrobial activity against methicillin-resistant Staphylococcus aureus WB1.
Data set [4] concerns Staphylococcus aureus. Description: Half life in methicillin-resistant Staphylococcus aureus WB2 at 6 mg/kg administered daily for 4 days pretreated with 1 g vancomycin administered every 12 hrs for 4 days in in vitro pharmacokinetic-pharmacodynamic model with simulated endocardial vegetations. It counts as ADME, organism-based. Also on record: dose 6 mg/kg. Conditions: in vivo, 96 h. The method in brief:
(§1)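 Duplicate samples taken from the model injection port over 0–192 h and stored at −70°C. Daptomycin assayed by Micrococcus luteus ATCC 9341 disk microbioassay (standards 2.5–150 mg/liter; detection limit 2.5 mg/liter). Vancomycin assayed by fluorescence polarization immunoassay (detection limit 2 mg/liter). Cmax and half-life derived by the trapezoidal method.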

Data set [5] has as its system Staphylococcus aureus. Description: Cmax in methicillin-resistant Staphylococcus aureus 36132 at 6 mg/kg administered daily for 4 days pretreated with 1 g vancomycin administered every 12 hrs for 4 days in in vitro pharmacokinetic-pharmacodynamic model with simulated endocardial vegetations. Format: ADME, organism-based. Also on record: dose 6 mg/kg. Conditions: in vivo, 96 h. The method in brief: as §1

Data set [6] relates to Staphylococcus aureus. Description: Antimicrobial activity against methicillin-susceptible Staphylococcus aureus 616 at 6 mg/kg administered daily for 8 days in in vitro pharmacokinetic-pharmacodynamic model with simulated endocardial vegetations. Format: functional. The essentials:
(§2)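 S. aureus SEVs (≈10^9 CFU/g inoculum in human cryoprecipitate plus platelets) suspended in a 250-ml one-compartment model at 37°C. Fresh medium pumped to simulate drug half-lives; drug given as boluses over 8 days; duplicate models. Two SEVs removed per model at each time point (0–192 h), homogenized, plated on TSA 35°C 24 h. Log10 CFU/g reduction read from time-kill curves; detection limit 2.0 log10 CFU/g.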

Data set [7] has as its system Staphylococcus aureus. Description: Half life in methicillin-susceptible Staphylococcus aureus 616 at 6 mg/kg administered daily for 4 days pretreated with 1 g vancomycin administered every 12 hrs for 4 days in in vitro pharmacokinetic-pharmacodynamic model with simulated endocardial vegetations. It counts as ADME, organism-based. Also on record: dose 6 mg/kg. Conditions: in vivo, 96 h. The method in brief: as §1

Data set [8] has as its system Staphylococcus aureus. Put plainly: Half life in methicillin-susceptible Staphylococcus aureus 616 at 10 mg/kg administered daily for 4 days pretreated with 1 g vancomycin administered every 12 hrs for 4 days in in vitro pharmacokinetic-pharmacodynamic model with simulated endocardial vegetations. Format: ADME, organism-based. Also on record: dose 10 mg/kg. The note with it: in vivo, 96 h. The essentials:
as §1

The subject of data set [9] is Staphylococcus aureus. Description: Antimicrobial activity against methicillin-susceptible Staphylococcus aureus at 6 mg/kg administered daily for 4 days after 4 days of growth without antibiotic in in vitro pharmacokinetic-pharmacodynamic model with simulated endocardial vegetations.
Data set [10] has as its system Staphylococcus aureus. Put plainly: Antimicrobial activity against methicillin-susceptible Staphylococcus aureus 616 at 6 mg/kg administered daily for 8 days pretreated with 1 g vancomycin administered every 12 hrs for 4 days in in vitro pharmacokinetic-pharmacodynamic model with simulated endocardial vegetations. It counts as functional. The essentials: as §2
Data set [11] has as its system Staphylococcus aureus. Put plainly: Half life in methicillin-resistant Staphylococcus aureus WB1 at 6 mg/kg administered daily for 4 days pretreated with 1 g vancomycin administered every 12 hrs for 4 days in in vitro pharmacokinetic-pharmacodynamic model with simulated endocardial vegetations. It counts as ADME, organism-based. Also on record: dose 6 mg/kg. Conditions: in vivo, 96 h. The essentials:
as §1

Data set [12] deals with Staphylococcus aureus. Put plainly: microbe, parasite or virus in culture. Conditions: 675.
Data set [13] deals with Staphylococcus aureus. Put plainly: Cmax in methicillin-resistant Staphylococcus aureus 675 at 6 mg/kg administered daily for 4 days pretreated with 1 g vancomycin administered every 12 hrs for 4 days in in vitro pharmacokinetic-pharmacodynamic model with simulated endocardial vegetations. It counts as ADME, organism-based. Also on record: dose 6 mg/kg. The note with it: in vivo, 96 h. The method in brief:
as §1

In data set [14] the test system is Staphylococcus aureus. Put plainly: Half life in methicillin-resistant Staphylococcus aureus 675 at 6 mg/kg administered daily for 4 days pretreated with 1 g vancomycin administered every 12 hrs for 4 days in in vitro pharmacokinetic-pharmacodynamic model with simulated endocardial vegetations. Format: ADME, organism-based. Conditions: in vivo, 96 h. Also on record: dose 6 mg/kg. The method in brief:
as §1

Data set [15] concerns Staphylococcus aureus. Description: Antimicrobial activity against methicillin-resistant Staphylococcus aureus WB2.
Data set [16] has as its system Staphylococcus aureus. Description: Cmax in methicillin-susceptible Staphylococcus aureus 616 at 10 mg/kg administered daily for 4 days pretreated with 1 g vancomycin administered every 12 hrs for 4 days in in vitro pharmacokinetic-pharmacodynamic model with simulated endocardial vegetations. It counts as ADME, organism-based. Also on record: dose 10 mg/kg. Conditions: in vivo, 96 h. The method in brief: as §1

For data set [17], the system named is Staphylococcus aureus. Description: microbe, parasite or virus in culture. Conditions: 36132.
The test system of data set [18] is Staphylococcus aureus. Description: Cmax in methicillin-resistant Staphylococcus aureus WB1 at 6 mg/kg administered daily for 4 days pretreated with 1 g vancomycin administered every 12 hrs for 4 days in in vitro pharmacokinetic-pharmacodynamic model with simulated endocardial vegetations. It counts as ADME, organism-based. Also on record: dose 6 mg/kg. Conditions: in vivo, 96 h. The method in brief:
as §1

Data set [19] relates to Staphylococcus aureus. Description: Antimicrobial activity against methicillin-susceptible Staphylococcus aureus 616 at 6 mg/kg administered daily for 4 days pretreated with 1 g vancomycin administered every 12 hrs for 4 days in in vitro pharmacokinetic-pharmacodynamic model with simulated endocardial vegetations. Format: functional. The method in brief:
as §2

The test system of data set [20] is Staphylococcus aureus. Description: Cmax in methicillin-susceptible Staphylococcus aureus 616 at 6 mg/kg administered daily for 4 days pretreated with 1 g vancomycin administered every 12 hrs for 4 days in in vitro pharmacokinetic-pharmacodynamic model with simulated endocardial vegetations. The note with it: in vivo, 96 h. Also on record: dose 6 mg/kg. It counts as ADME, organism-based. The essentials:
as §1

The test system of data set [21] is Staphylococcus aureus. Put plainly: Half life in methicillin-resistant Staphylococcus aureus 36132 at 6 mg/kg administered daily for 4 days pretreated with 1 g vancomycin administered every 12 hrs for 4 days in in vitro pharmacokinetic-pharmacodynamic model with simulated endocardial vegetations. Format: ADME, organism-based. Also on record: dose 6 mg/kg. Conditions: in vivo, 96 h. The essentials: as §1

Data set [22] deals with Staphylococcus aureus. Put plainly: Antimicrobial activity against methicillin-susceptible Staphylococcus aureus 616. It counts as functional. The method in brief:
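MIC by broth microdilution in SMHB or by Etest, following CLSI guidelines. MBC defined as 99.9% killing of the starting inoculum, from 5 μl of the MIC well and all other growth-inhibited wells plated onto agar.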

The subject of data set [23] is Staphylococcus aureus. Description: Cmax in methicillin-resistant Staphylococcus aureus WB2 at 6 mg/kg administered daily for 4 days pretreated with 1 g vancomycin administered every 12 hrs for 4 days in in vitro pharmacokinetic-pharmacodynamic model with simulated endocardial vegetations. Format: ADME, organism-based. Also on record: dose 6 mg/kg. Conditions: in vivo, 96 h. The method in brief: as §1

For data set [24], the system named is Staphylococcus aureus. Description: Half life in methicillin-resistant Staphylococcus aureus WB2 at 1 g administered every 12 hrs for 4 days in in vitro pharmacokinetic-pharmacodynamic model with simulated endocardial vegetations. It counts as ADME, organism-based. Conditions: in vivo. The essentials: as §1
In data set [25] the test system is Staphylococcus aureus. Put plainly: Half life in methicillin-susceptible Staphylococcus aureus 616 at 1 g administered every 12 hrs for 4 days in in vitro pharmacokinetic-pharmacodynamic model with simulated endocardial vegetations. Format: ADME, organism-based. The note with it: in vivo. The essentials:
as §1

Data set [26] relates to Staphylococcus aureus. Description: Half life in methicillin-resistant Staphylococcus aureus 675 at 1 g administered every 12 hrs for 4 days in in vitro pharmacokinetic-pharmacodynamic model with simulated endocardial vegetations. It counts as ADME, organism-based. Conditions: in vivo. The method in brief:
as §1

Data set [27] deals with Staphylococcus aureus. Description: Cmax in methicillin-resistant Staphylococcus aureus WB1 at 1 g administered every 12 hrs for 4 days in in vitro pharmacokinetic-pharmacodynamic model with simulated endocardial vegetations. It counts as ADME, organism-based. Also on record: dose 1 g. The note with it: in vivo. The essentials:
as §1

The test system of data set [28] is Staphylococcus aureus. Description: Cmax in methicillin-resistant Staphylococcus aureus 36132 at 1 g administered every 12 hrs for 4 days in in vitro pharmacokinetic-pharmacodynamic model with simulated endocardial vegetations. Format: ADME, organism-based. Also on record: dose 1 g. Conditions: in vivo. The essentials: as §1
Data set [29] has as its system Staphylococcus aureus. Description: Cmax in methicillin-resistant Staphylococcus aureus WB2 at 1 g administered every 12 hrs for 4 days in in vitro pharmacokinetic-pharmacodynamic model with simulated endocardial vegetations. The note with it: in vivo. Format: ADME, organism-based. Also on record: dose 1 g. The method in brief: as §1
Data set [30] deals with Staphylococcus aureus. Put plainly: Half life in methicillin-resistant Staphylococcus aureus WB1 at 1 g administered every 12 hrs for 4 days in in vitro pharmacokinetic-pharmacodynamic model with simulated endocardial vegetations. Format: ADME, organism-based. The note with it: in vivo. The essentials: as §1
Data set [31] concerns Staphylococcus aureus. Put plainly: Cmax in methicillin-resistant Staphylococcus aureus 675 at 1 g administered every 12 hrs for 4 days in in vitro pharmacokinetic-pharmacodynamic model with simulated endocardial vegetations. Format: ADME, organism-based. Also on record: dose 1 g. The note with it: in vivo. The essentials:
as §1

For data set [32], the system named is Staphylococcus aureus. Description: Half life in methicillin-resistant Staphylococcus aureus 36132 at 1 g administered every 12 hrs for 4 days in in vitro pharmacokinetic-pharmacodynamic model with simulated endocardial vegetations. It counts as ADME, organism-based. The note with it: in vivo. The method in brief:
as §1

The subject of data set [33] is Staphylococcus aureus. Put plainly: Cmax in methicillin-susceptible Staphylococcus aureus 616 at 1 g administered every 12 hrs for 4 days in in vitro pharmacokinetic-pharmacodynamic model with simulated endocardial vegetations. It counts as ADME, organism-based. Also on record: dose 1 g. The note with it: in vivo. The method in brief:
as §1

For orientation: Cmax means the maximum level reached in the sampled fluid or tissue.

On to `CCCCCCCCCC(=O)N[C@@H](Cc1c[nH]c2ccccc12)C(=O)N[C@H](CC(N)=O)C(=O)N[C@@H](CC(=O)O)C(=O)N[C@@H]1C(=O)NCC(=O)N[C@@H](CCCN)C(=O)N[C@@H](CC(=O)O)C(=O)N[C@H](C)C(=O)N[C@@H](CC(=O)O)C(=O)NCC(=O)N[C@H](CO)C(=O)N[C@@H]([C@H](C)CC(=O)O)C(=O)N[C@@H](CC(=O)c2ccccc2N)C(=O)O[C@@H]1C`, for which the T99.9% was 10.9 h in data set [1]; 4.8 h in [6]; 34.9 h in [9]; 6.6 h in data set [10]; 9.46 h in [19]. This compound returned a RatioAUC/MIC in [2] of 536.4. Also, the MIC amounted to 0.25 µg/mL (≈ 0.154 µM) in [3]; 0.25 µg/mL (≈ 0.154 µM) in data set [12]; 0.25 µg/mL (≈ 0.154 µM) in data set [15]; 0.25 µg/mL (≈ 0.154 µM) in [17]; 0.125 µg/mL (≈ 0.0771 µM) in data set [22]. In addition, the t1/2 in [4] is 7.6 h; in data set [7] it was 8.4 h; in data set [8], 9.3 h; in data set [11], 7.9 h; in [14], 8 h; in data set [21], 8.8 h. The compound further came in with a t1/2 in [24] of 5.3 h. The Cmax in data set [5] is 109.3 µg/mL; in data set [13], 107.2 µg/mL; in [16], 160.2 µg/mL; in [18], 98.3 µg/mL; in [20], 106.8 µg/mL; in data set [23], 106.1 µg/mL.

As to `CN[C@H](CC(C)C)C(=O)N[C@H]1C(=O)N[C@@H](CC(N)=O)C(=O)N[C@H]2C(=O)N[C@H]3C(=O)N[C@H](C(=O)N[C@H](C(=O)O)c4cc(O)cc(O)c4-c4cc3ccc4O)[C@H](O)c3ccc(c(Cl)c3)Oc3cc2cc(c3O[C@@H]2O[C@H](CO)[C@@H](O)[C@H](O)[C@H]2O[C@H]2C[C@](C)(N)[C@H](O)[C@H](C)O2)Oc2ccc(cc2Cl)[C@H]1O` [VANCOMYCIN], the t1/2 in [25] is 7.4 h; in data set [26] it was 7.2 h; in [30], 6.6 h; in data set [32], 6.9 h; in data set [24] it was 5.3 h. The highest concentration (Cmax) is 32.8 µg/mL in data set [27]; 31.4 µg/mL in [28]; 33.4 µg/mL in data set [29]; 32.9 µg/mL in [31]; 31.7 µg/mL in data set [33].
